Measured values published in ChEMBL document CHEMBL1148035, “Isolation of bioactive and other oxoaporphine alkaloids from two annonaceous plants, Xylopia aethiopica and Miliusa cf. banacea” (J Nat Prod, 1994).

Tests used:
[1] = tested on: Saccharomyces cerevisiae; experiment: DNA damaging activity against rad 52 DNA repair gene/topoisomerase 1 deficient Saccharomyces cerevisiae mutant assessed as drug level required to produce 12 mm zone of inhibition well after 48 hrs; type: functional
Procedure, shortened: (§1)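 Yeast agar-well diffusion assay: test material in a 100 μl well, incubated 48 h at 37°. IC12 is the concentration in μg/ml giving a 12 mm diameter zone of inhibition around the well. Reported values are averages of 2 or 3 determinations.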

[2] = tested on: Saccharomyces cerevisiae; experiment: DNA damaging activity against rad 52 DNA repair gene deficient Saccharomyces cerevisiae mutant assessed as drug level required to produce 12 mm zone of inhibition after 48 hrs; type: functional; procedure, shortened: as §1
[3] = molecular target: DNA topoisomerase 2-alpha (Homo sapiens, UniProt P11388); experiment: Inhibition of DNA topoisomerase 2 assessed as bacteriophage P4 DNA unknotting after 30 mins
Sequence of DNA topoisomerase 2-alpha (P11388 whole entry): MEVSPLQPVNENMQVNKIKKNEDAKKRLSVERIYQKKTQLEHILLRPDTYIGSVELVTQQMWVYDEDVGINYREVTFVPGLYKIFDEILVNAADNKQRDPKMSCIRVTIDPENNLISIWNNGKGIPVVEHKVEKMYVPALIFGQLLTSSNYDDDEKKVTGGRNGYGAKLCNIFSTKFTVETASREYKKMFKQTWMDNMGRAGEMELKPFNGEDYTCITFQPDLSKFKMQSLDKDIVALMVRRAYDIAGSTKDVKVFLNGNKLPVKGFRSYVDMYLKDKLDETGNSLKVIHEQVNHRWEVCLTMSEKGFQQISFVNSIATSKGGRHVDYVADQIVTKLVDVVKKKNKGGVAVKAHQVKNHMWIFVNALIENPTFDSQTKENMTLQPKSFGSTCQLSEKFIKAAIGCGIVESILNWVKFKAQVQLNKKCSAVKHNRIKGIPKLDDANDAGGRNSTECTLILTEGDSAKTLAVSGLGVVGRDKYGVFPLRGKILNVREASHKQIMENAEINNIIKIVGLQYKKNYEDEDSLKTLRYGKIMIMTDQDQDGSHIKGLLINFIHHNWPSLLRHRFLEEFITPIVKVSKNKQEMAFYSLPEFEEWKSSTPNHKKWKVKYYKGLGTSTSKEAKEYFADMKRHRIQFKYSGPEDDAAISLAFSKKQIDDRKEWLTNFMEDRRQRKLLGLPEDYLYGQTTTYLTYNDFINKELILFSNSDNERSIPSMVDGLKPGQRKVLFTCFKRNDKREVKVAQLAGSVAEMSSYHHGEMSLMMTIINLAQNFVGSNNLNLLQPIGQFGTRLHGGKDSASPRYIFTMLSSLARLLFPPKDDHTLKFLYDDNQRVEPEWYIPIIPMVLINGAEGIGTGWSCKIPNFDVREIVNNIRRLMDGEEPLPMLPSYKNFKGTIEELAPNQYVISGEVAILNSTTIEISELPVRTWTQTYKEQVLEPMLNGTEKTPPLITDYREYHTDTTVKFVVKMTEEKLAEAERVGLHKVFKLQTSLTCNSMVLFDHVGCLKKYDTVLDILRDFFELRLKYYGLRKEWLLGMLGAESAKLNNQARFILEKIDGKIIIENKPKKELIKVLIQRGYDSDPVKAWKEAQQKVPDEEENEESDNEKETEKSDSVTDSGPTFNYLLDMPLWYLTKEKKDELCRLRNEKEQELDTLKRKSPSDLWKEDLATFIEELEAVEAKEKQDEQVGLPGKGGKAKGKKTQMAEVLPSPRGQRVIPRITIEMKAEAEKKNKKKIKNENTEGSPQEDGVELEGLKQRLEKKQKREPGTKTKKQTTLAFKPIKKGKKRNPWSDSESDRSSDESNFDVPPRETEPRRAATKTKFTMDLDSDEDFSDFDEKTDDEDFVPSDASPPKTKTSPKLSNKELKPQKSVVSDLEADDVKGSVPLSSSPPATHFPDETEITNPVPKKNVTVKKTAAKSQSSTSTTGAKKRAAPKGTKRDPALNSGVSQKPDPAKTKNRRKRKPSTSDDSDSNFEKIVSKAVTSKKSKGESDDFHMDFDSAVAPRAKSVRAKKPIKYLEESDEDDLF

[4] = tested on: Saccharomyces cerevisiae; experiment: DNA damaging activity against rad 6 DNA repair gene deficient Saccharomyces cerevisiae mutant assessed as drug level required to produce 12 mm zone of inhibition well after 48 hrs; type: functional; procedure, shortened: as §1
[5] = tested on: Saccharomyces cerevisiae; experiment: DNA damaging activity against wild type Saccharomyces cerevisiae expressing rad DNA repair gene assessed as drug level required to produce 12 mm zone of inhibition after 48 hrs; type: functional; procedure, shortened: as §1
[6] = tested on: Saccharomyces cerevisiae; experiment: Antifungal activity against rad 6 DNA repair gene deficient Saccharomyces cerevisiae mutant at 500 ug/ml; type: functional; settings: read-out: IZ
Procedure, shortened: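 Yeast well-diffusion assay against the rad 6 DNA-repair-deficient Saccharomyces cerevisiae strain. Sample is applied at the stated concentration (μg/ml) to a 100 μl well. Plates are incubated 48 h at 37°. Read-out is the diameter of the zone of inhibition, in mm.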

| IC50 [3] | Compound | Activity [1] | Activity [2] | Activity [4] | Activity [5] | zone of inhibition at 500 µg/mL [6] |
| --- | --- | --- | --- | --- | --- | --- |
| 81.9 µM | COc1ccc2c(c1)-c1c3c(cc4ccnc(c14)C2=O)OCO3 | 113 µg/mL | 214 µg/mL | – | – | – |
| 42.9 µM | O=C1c2ccc(O)cc2-c2c3c(cc4ccnc1c24)OCO3 | 72 µg/mL | 295 µg/mL | – | – | – |
| – | CC[C@@]1(O)C(=O)OCc2c1cc1n(c2=O)Cc2cc3ccccc3nc2-1 [CAMPTOTHECIN] | >20 µg/mL | 0.6 µg/mL | 8.7 µg/mL | – | – |
| – | COc1c(OC)c2c3c(nccc3c1OC)C(=O)c1ccccc1-2 [HOMOMOSCHATOLINE] | >500 µg/mL | >500 µg/mL | >500 µg/mL | – | – |
| – | O=C1c2ccccc2-c2c3c(cc4ccnc1c24)OCO3 [LIRIODENINE] | – | 16.7 µg/mL | – | 500 µg/mL | 15 mm |
| – | COc1cc2ccnc3c2c(c1OC)-c1ccccc1C3=O [LYSICAMINE] | 390 µg/mL | 300 µg/mL | >500 µg/mL | – | – |
| – | COc1cc2c(cc1OC)-c1c(OC)c(OC)cc3ccnc(c13)C2=O [OXOGLAUCINE] | >500 µg/mL | >500 µg/mL | >500 µg/mL | >500 µg/mL | – |
| – | COc1c(OC)c2c3c(nccc3c1OC)C(=O)c1cc3c(cc1-2)OCO3 [OXOPHOEBINE] | 2.6 µg/mL | 6.4 µg/mL | 4.7 µg/mL | >500 µg/mL | – |
| – | COC1=C(N)C(=O)c2nc(-c3nc(C(=O)O)c(C)c(-c4ccc(OC)c(OC)c4O)c3N)ccc2C1=O [STREPTONIGRIN] | <0.4 µg/mL | 0.4 µg/mL | 2.4 µg/mL | – | – |
